{"data": "Experimental data from different studies", "organism": "Escherichia coli", "effect on": "microbial killing", "note": "Each line is one published result; the experiments were not run side by side."}
{"SMILES": "COc1c(C)c(OC(=O)c2ccc(C)cc2)c(C)c(O)c1C(=O)/C=C/c1ccccc1", "assay": "broth dilution", "system": "ATCC25922", "MBC": "> 5000 µg/mL"}
{"SMILES": "CO[C@H]1O[C@H](COC(c2ccccc2)(c2ccccc2)c2ccccc2)[C@@H](OC(=O)c2ccc(C(C)(C)C)cc2)[C@H](OC(=O)c2ccc(C(C)(C)C)cc2)[C@H]1OC(=O)c1ccc(C(C)(C)C)cc1", "assay": "broth dilution", "MBC": "16 µg/mL"}
{"SMILES": "N#CC(=Cc1ccccc1O)C1=NC(=O)C(=Cc2cn(-c3ccccc3)nc2-c2ccccc2)S1", "assay": "broth dilution", "MBC": "0.5 µg/mL"}
{"SMILES": "COc1c(C)c(OC)c(C(=O)/C=C/c2ccccc2)c(OC)c1C", "assay": "broth dilution", "system": "ATCC25922", "MBC": "> 5000 µg/mL"}
{"SMILES": "O=C(O)c1cn(C2CC2)c2cc(N3CCNCC3)c(F)cc2c1=O", "assay": "broth dilution", "MBC": "0.25 µg/mL"}
{"SMILES": "COc1cc(Cc2cnc(N)nc2N)cc(OC)c1OC", "assay": "broth dilution", "conditions": "48 h", "MBC": "> 32 µg/mL"}
{"SMILES": "N#CC(=Cc1cn(-c2ccccc2)nc1-c1ccccc1)C1=NC(=O)CS1", "assay": "broth dilution", "MBC": "0.25 µg/mL"}
{"SMILES": "O=c1[nH]cc(F)c(=O)[nH]1", "assay": "broth dilution", "conditions": "48 h", "MBC": "> 32 µg/mL"}
{"SMILES": "CCn1cc(C(=O)O)c(=O)c2cc(F)c(N3CCNCC3)cc21", "assay": "broth dilution", "system": "ATCC 8739, ATCC8739", "MBC": "1 µM"}
{"SMILES": "COc1c(C)c(OC(=O)c2ccccc2)c(C)c(O)c1C(=O)/C=C/c1ccccc1", "assay": "broth dilution", "system": "ATCC25922", "MBC": "> 5000 µg/mL"}
{"SMILES": "CNC1=C([N+](=O)[O-])C2(C(=O)Nc3ccccc32)C2=C(O1)C(=O)c1ccccc1C2=O (stereo not drawn)", "system": "ATCC25922", "MBC": "≤ 500 µg/mL"}
{"SMILES": "CN[C@H](CC(C)C)C(=O)N[C@H]1C(=O)N[C@@H](CC(N)=O)C(=O)N[C@H]2C(=O)N[C@H]3C(=O)N[C@H](C(=O)N[C@H](C(=O)O)c4cc(O)cc(O)c4-c4cc3ccc4O)[C@H](O)c3ccc(c(Cl)c3)Oc3cc2cc(c3O[C@@H]2O[C@H](CO)[C@@H](O)[C@H](O)[C@H]2O[C@H]2C[C@](C)(N)[C@H](O)[C@H](C)O2)Oc2ccc(cc2Cl)[C@H]1O", "assay": "broth dilution", "system": "ATCC 8739, ATCC8739", "MBC": "> 128 µM"}
